Activity calls are given as the source filed them. The calls are words filed in the database; no cut-off is given here.
Legend:
[1] = Hemolytic activity in human RBC at 25 uM after 1 hr relative to control; assay type: ADME, cell-based, Erythrocyte; conditions: red blood cells (RBC), read-out: Activity
Summary of the method: (§1)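 Human type O erythrocytes are washed in PBS and used at 2% v/v. Two-fold serial dilutions in DMSO are added, then incubated for 1 or 24 h at 37 °C with gentle shaking. After centrifugation at 2000g, hemoglobin release is read as supernatant A405. It is normalized to PBS (0%) and 0.5% Triton X-100 (100%). Mean of three experiments.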

[2] = Hemolytic activity in human RBC at 25 uM after 24 hrs relative to control; assay type: cell-based, Erythrocyte; conditions: red blood cells (RBC), read-out: Activity; summary of the method: as §1
Bacillus thuringiensis = test: Antibacterial activity against Bacillus thuringiensis HD73 measured for 24 hrs; assay type: functional
Summary of the method: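 Broth microdilution in LB. Overnight 37 °C preculture, regrown to OD600 0.5, diluted to OD600 0.1. Wells hold culture plus compound in DMSO (DMSO max 2.5% v/v final). Incubated at 37 °C with stirring, OD600 read at 0, 4, 8 and 24 h. MIC is the lowest concentration with no detectable growth. Triplicates from independent cultures.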

Escherichia coli [3] = test: Antibacterial activity against wild type Escherichia coli DH5alpha measured for 24 hrs; assay type: functional, DH5[alpha]
Summary of the method: (§2)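 Broth microdilution in LB at 37°C. Overnight precultures regrown to OD600 0.5, then diluted to OD600 0.1. Compound added in DMSO, final DMSO max 2.5% (v/v). Plates stirred; OD600 read at 0, 4, 8 and 24 h. MIC taken as lowest concentration with no detectable growth. Triplicates from independent cultures.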

[4] = Induction of nitrate anions efflux in chloroform phase at 1 mM by fluorescence-based U-tube method; assay type: physicochemical; conditions: 1000 µM
Summary of the method: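 U-tube: 10 mL chloroform containing 1 mM ionophore separates 5 mL of 0.1 mM aqueous lucigenin (donor arm) from 5 mL water (receiving arm). Lucigenin fluorescence in the receiving phase is monitored at ex 372 and em 503 nm. Neat chloroform serves as control.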

Escherichia coli [5] = test: Antibacterial activity against Escherichia coli SK037 expressing TolC mutant measured for 24 hrs; assay type: functional; summary of the method: as §2
[6] = Binding affinity to egg yolk phosphotidylcholine liposomes assessed as induction of chloride ion efflux after 250 secs by fluorimetric analysis relative to lipid
Summary of the method: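 EYPC LUVs (100 nm extruded) loaded with 2 mM lucigenin, 100 mM NaCl and 10 mM sodium phosphate pH 6.4. Liposomes are suspended in NaNO3 buffer at 37 °C. Transporter in MeOH, at various concentrations, is added at 50 s and Triton X-100 lysis at 300 s. Chloride efflux is read as lucigenin fluorescence (ex 372, em 503 nm). Traces are averaged over triplicates.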

Escherichia coli [7] = test: Ratio of MIC for wild type Escherichia coli DH5alpha to MIC for Escherichia coli SK037 expressing TolC mutant; assay type: functional
Escherichia coli [8] = test: Induction of membrane permeabilization in Escherichia coli SK037 expressing TolC mutant at 40 times MIC after 2 hrs by diSC25 dye-based fluorescence assay; assay type: functional, organism-based
Summary of the method: (§3)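 E. coli SK037 grown overnight in LB at 37°C, washed in 5 mM HEPES pH 7.3 with 20 mM glucose and diluted to A600 0.15. diSC25 (1 µM final) equilibrated 1 h at 37°C to a stable baseline. Compound in DMSO added to 0.4 mM or 1 mM final. Fluorescence ex 600/em 660 nm followed ~2 h with stirring at 37°C.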

Escherichia coli [9] = test: Induction of membrane depolarization in Escherichia coli SK037 expressing TolC mutant at 40 times MIC after 2 hrs by diSC25 dye-based fluorescence assay; assay type: functional, organism-based; summary of the method: as §3
Lipid bilayer = test: Binding affinity to DPPC liposomes assessed as induction of chloride ion efflux at 35 to 45 degC after 250 secs by fluorimetric analysis; conditions: Microsome
Summary of the method: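 Lucigenin-loaded (2 mM) DPPC LUVs (100 nm extruded) containing 100 mM NaCl and 10 mM sodium phosphate pH 6.4, external dye removed by gel filtration. Vesicles diluted into 2.5 mL stirred phosphate buffer at 35, 40 or 45°C. Transporter in MeOH added at t = 50 s to 10 mol% relative to lipid; Triton X-100 lysis at 300 s. Fluorescence ex 372/em 503 nm. Average of three runs.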

Escherichia coli [10] = test: Antibacterial activity against Escherichia coli SK037 expressing TolC mutant assessed as change in cell morphology and membrane damage after 12 to 24 hrs by field emission scanning electron microscopic analysis; assay type: functional, organism-based
Summary of the method: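 E. coli SK037 grown in LB, washed three times, resuspended in 10 mM PBS pH 7.4 and diluted to A600 1.20 (9 x 10^8 CFU/mL). Cells exposed to 0.04 mM or 0.08 mM compound (added in DMSO) on poly-lysine-coated glass slides at 37°C for 12 h or 24 h. Fixed with 2.5% glutaraldehyde, stained with 1% OsO4, ethanol-dehydrated, critical-point dried, carbon-coated, imaged by field emission SEM.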

[11] = Bacillus thuringiensis, HD73, 24 h, read-out: MIC
[12] = Escherichia coli, DH5[alpha], 24 h, read-out: MIC
[13] = Escherichia coli, SK037, 24 h, read-out: MIC

| SMILES | EC50 [6] [mol%] | Ratio (Escherichia coli [7]) | MIC (Bacillus thuringiensis; [11]) [µM] | MIC (Escherichia coli [3]; [12]) [µM] | MIC (Escherichia coli [5]; [13]) [µM] | also measured |
| --- | --- | --- | --- | --- | --- | --- |
| C(#Cc1ccc(C[n+]2cn(Cc3cccc(Cn4c[n+](Cc5ccc(C#Cc6ccccc6)cc5)c5ccccc54)n3)c3ccccc32)cc1)c1ccccc1.O=S(=O)([O-])C(F)(F)F.O=S(=O)([O-])C(F)(F)F | 0.46 | 2.5 | – | – | – | hemolysis at 1 h, 25 µM [1]: < 10%; hemolysis at 24 h, 25 µM [2]: 10%; MIC (Bacillus thuringiensis): 2 µM; MIC (Escherichia coli [3]): 25 µM; Activity [4]: Active; MIC (Escherichia coli [5]): 10 µM |
| C(#Cc1ccc(C[n+]2cn(Cc3cccc(Cn4c[n+](Cc5ccc(C#Cc6ccccc6)cc5)c5ccccc54)n3)c3ccccc32)cc1)c1ccccc1.O=S(=O)([N-]S(=O)(=O)C(F)(F)F)C(F)(F)F.O=S(=O)([N-]S(=O)(=O)C(F)(F)F)C(F)(F)F [listing 1 of 2 here] | – | – | – | – | – | Activity (Escherichia coli [8]): Active; Activity (Escherichia coli [9]): Active; Activity (Lipid bilayer): Active |
| C(#Cc1ccc(C[n+]2cn(-c3cccc(-n4c[n+](Cc5ccc(C#Cc6ccccc6)cc5)c5ccccc54)n3)c3ccccc32)cc1)c1ccccc1.O=S(=O)([O-])C(F)(F)F.O=S(=O)([O-])C(F)(F)F | 12 | – | – | – | – | MIC (Bacillus thuringiensis): 10 µM; MIC (Escherichia coli [3]): >100 µM |
| C(#Cc1ccc(C[n+]2cn(Cc3cccc(Cn4c[n+](Cc5ccc(C#Cc6ccccc6)cc5)c5ccccc54)n3)c3ccccc32)cc1)c1ccccc1 | – | – | – | – | – | Activity (Escherichia coli [8]): Active; Activity (Escherichia coli [9]): Active; Activity (Escherichia coli [10]): Dose-dependent effect; Activity (Lipid bilayer): Active |
| C(#Cc1ccc(C[n+]2cn(-c3cccc(-n4c[n+](Cc5ccc(C#Cc6ccccc6)cc5)c5ccccc54)n3)c3ccccc32)cc1)c1ccccc1.O=S(=O)([N-]S(=O)(=O)C(F)(F)F)C(F)(F)F.O=S(=O)([N-]S(=O)(=O)C(F)(F)F)C(F)(F)F | 6.9 | – | 10 | > 100 | > 100 | – |
| C(#Cc1ccc(Cn2c[n+](Cc3ccc(C#Cc4ccccc4)cc3)c3ccccc32)cc1)c1ccccc1.O=S(=O)([N-]S(=O)(=O)C(F)(F)F)C(F)(F)F [listing 1 of 2 here] | – | – | – | – | – | Activity (Escherichia coli [8]): Active |
| C(#Cc1ccc(Cn2c[n+](Cc3ccc(C#Cc4ccccc4)cc3)c3ccccc32)cc1)c1ccccc1.[Br-] | 14.8 | – | 10 | > 100 | > 100 | – |
| C(#Cc1ccc(Cn2c[n+](Cc3ccc(C#Cc4ccccc4)cc3)c3ccccc32)cc1)c1ccccc1.O=S(=O)([N-]S(=O)(=O)C(F)(F)F)C(F)(F)F [listing 2 of 2 here] | 5.8 | 2.5 | 10 | > 100 | 25 | – |
| C(#Cc1ccc(C[n+]2cn(Cc3cccc(Cn4c[n+](Cc5ccc(C#Cc6ccccc6)cc5)c5ccccc54)n3)c3ccccc32)cc1)c1ccccc1.O=S(=O)([N-]S(=O)(=O)C(F)(F)F)C(F)(F)F.O=S(=O)([N-]S(=O)(=O)C(F)(F)F)C(F)(F)F [listing 2 of 2 here] | 5.6 | 2.5 | 10 | 50 | 10 | Activity [4]: Not Active |
| C(#Cc1ccc(C[n+]2cn(-c3cccc(-n4c[n+](Cc5ccc(C#Cc6ccccc6)cc5)c5ccccc54)n3)c3ccccc32)cc1)c1ccccc1.[Br-].[Br-] | 24 | – | 10 | > 100 | > 100 | – |
| C(#Cc1ccc(C[n+]2cn(Cc3cccc(Cn4c[n+](Cc5ccc(C#Cc6ccccc6)cc5)c5ccccc54)n3)c3ccccc32)cc1)c1ccccc1.[Br-].[Br-] | 14 | 10 | – | – | 10 | MIC (Bacillus thuringiensis): 10 µM; MIC (Escherichia coli [3]): 100 µM; Activity [4]: Not Active |
